Screens (PubChem BioAssay)
Most compounds without a hit are left out; they make up all but 4% or so of the library.
FGF22 binding-1 = FGF22 (human) thermal shift binding | AID 651658 | activity (Tm shift, normalised), % at 9.99 µM | recombinant FGF22 thermal shift, SYPRO orange fluorescence; percent of sucrose octasulfate shift, DMSO zero | 340,000 compounds, 1.5% hits;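 active means mean Tm shift, scaled 0 neutral to 100 positive control, at about 1.3% or above, every replicate too, limit read from the data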
rRNA inh HTS = selective bacterial rRNA inhibition in E. coli; E. coli WT GFP vs humanized-ribosome RFP mutants, fluorescence, 24 h; active compounds read low; DMSO median 0, no signal -100; GFP signal change (wild-type ribosome), % (no concentration beside the values); 350,000 compounds, 1.6% hits;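 active means significant combined selectivity score with lowered wild-type GFP, culture density cut under 30%, mutant RFP and density less affected; inactive means any of these conditions unmet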
E-selectin induc = E-selectin induction on HUVECs; P16581; HUVEC E-selectin immunofluorescence imaging; normalized: neutral wells 0, TNF-alpha wells 100; activation, % at 7.58 µM; 260,000 compounds, 0.37% hits;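 active means mean E-selectin-positive cell signal at least 10% of the positive control, reached in at least 60% of replicates, without over 20% cell loss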
Target sequence (P16581 whole entry, looked up): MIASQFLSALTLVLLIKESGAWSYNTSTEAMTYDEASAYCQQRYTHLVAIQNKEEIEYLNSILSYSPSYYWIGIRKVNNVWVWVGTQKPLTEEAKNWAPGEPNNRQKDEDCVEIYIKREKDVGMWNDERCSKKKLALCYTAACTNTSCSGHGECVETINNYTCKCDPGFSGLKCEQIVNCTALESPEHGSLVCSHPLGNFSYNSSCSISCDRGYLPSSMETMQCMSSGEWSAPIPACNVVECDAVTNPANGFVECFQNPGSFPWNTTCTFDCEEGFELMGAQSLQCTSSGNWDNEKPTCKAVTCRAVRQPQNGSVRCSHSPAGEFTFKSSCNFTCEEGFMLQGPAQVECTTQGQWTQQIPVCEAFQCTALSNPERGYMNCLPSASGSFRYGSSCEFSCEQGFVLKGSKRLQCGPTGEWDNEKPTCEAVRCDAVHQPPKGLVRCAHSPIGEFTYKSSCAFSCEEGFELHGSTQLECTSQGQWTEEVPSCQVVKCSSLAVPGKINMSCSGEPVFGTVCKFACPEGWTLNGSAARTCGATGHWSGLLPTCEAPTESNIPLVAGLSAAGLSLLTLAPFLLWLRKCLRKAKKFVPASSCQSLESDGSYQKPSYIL
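assay system = HUVEC, human umbilical vein endothelial cells | input = 3,000 HUVEC seeded per well | medium = EGM-2 growth medium on 0.1% gelatin-coated wells | dosing = one compound dose added by pin transfer | signal = immunofluorescence imaging | read-out basis = % PE-positive cells | control set = TNF-alpha, DMSO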
SIRT5 block = sirtuin-5 (human) deacylase inhibition | Q9NXA8 | Purified SirT5, succinyl-peptide AMC, trypsin-coupled fluorescence | inhibition, % at 15 µM | 330,000 compounds, 1.1% hits | AID 652115; in the data active means inhibition above about 15%
FN deposit inh = fibronectin deposition inhibition; AH1F fibroblasts, Alexa488-fibronectin deposition fluorescence, overnight; inhibition, % at 12.6 µM; 350,000 compounds, 0.086% hits; AID 743247;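 active means mean inhibition across replicates of 30% or more, regardless of how many single replicates reach that level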;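 further: positive control wells lacked labelled fibronectin entirely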
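Assay system: AH1F fibroblast monolayer, labelled fibronectin deposition. Amount: 10000 cells per well. Also added: labelled fibronectin 24 nM. Compound: single-point pinned compound. Incubation: cell attachment 1 h, compound and FN exposure overnight. Detection: fluorescence after three HBSS washes, excitation 485 nm, emission 525 nm. Read-out: inhibition of fibronectin deposition signal.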
Statin myotox sup = suppressors of simvastatin-induced myotoxicity in C2C12 myotubes; ATP luminescence, 48 h; scaled: DMSO 0, geranylgeraniol control 100; rescue of ATP level, % at 7.49 µM; 330,000 compounds, 0.78% hits;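 active means mean ATP rescue above about 67%, or every replicate alone reaching that limit, limit read from the data, passing the limit was not always enough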;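 further: myotubes were challenged with 10 µM simvastatin during compound exposure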
FGF22 binding-2 = binds human FGF22 shifting its melting temperature; recombinant FGF22 thermal shift, SYPRO orange fluorescence; 1,000 compounds, 2% hits; thermal shift activity, °C (ΔTm) at 38 µM; AID 720646; shares compounds with FGF22 binding-1;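 active means fitted rise in melting shift crosses a set limit at or below the top valid dose tested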
SYPRO no-protein = shows thermal shift signal without protein, FGF22 counter-screen; shares compounds with FGF22 binding-1; 1,000 compounds, 2% hits; AC50, µM (titrated, usually from 38 µM); compound-only SYPRO orange thermal shift counter-screen, no protein;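 active means rising signal whose fitted curve reaches the 0.54 level within the top valid dose, showing a melting point, actives reach about 13 µM in these data; inactive means the rest, including activity in the opposite direction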; further: value is where the raw curve crosses a fixed level and not half-maximal
* marks the source's active call; other numbers are inactive results; ! = not active in a repeat; [ ] = dose if it differs, or a comment.

Screening O=C(NC[C@@H]1[C@@H](c2ccccc2)[C@@H](CO)N1Cc1cccnc1)C1CCCCC1 returned rRNA inh HTS 1, E-selectin induc 0 and SIRT5 block 0.
Cc1ccc(S(=O)(=O)Nc2ccc3c(c2)C(=O)N([C@@H](C)CO)C[C@@H](C)[C@H](CN(C)S(=O)(=O)c2ccccc2)OCCCC[C@@H](C)O3)cc1 was read as rRNA inh HTS -3, E-selectin induc 0, SIRT5 block 9 and FN deposit inh 4.
C[C@@H]1CN([C@H](C)CO)S(=O)(=O)c2ccc(C#CCN(C)C)cc2O[C@@H]1CN(C)Cc1ccccc1F was read as FGF22 binding-1 4.7*!, rRNA inh HTS 2, E-selectin induc 0, SIRT5 block -2, FN deposit inh -4, Statin myotox sup -14, FGF22 binding-2 0.15 and SYPRO no-protein inactive.
`COc1ccccc1C#Cc1ccc2c(c1)O[C@H](CN(C)Cc1ccncc1)[C@@H](C)CN([C@@H](C)CO)S2(=O)=O` gave FGF22 binding-1 -1, rRNA inh HTS -7, SIRT5 block 11 and Statin myotox sup -253.
`COC(=O)C(C)Oc1cc(OC(C)C(=O)OC)c2c(C)c(Cl)c(=O)oc2c1` (stereo not given) gave FGF22 binding-1 1.6*, E-selectin induc 0, SIRT5 block -51, FN deposit inh -7, Statin myotox sup -3 and SYPRO no-protein inactive.
`O=[N+]([O-])c1ccc2nc(NS(=O)(=O)c3ccccc3[N+](=O)[O-])sc2c1` gave FGF22 binding-1 2.4*, rRNA inh HTS -29, E-selectin induc 0, SIRT5 block 2, FN deposit inh -1, Statin myotox sup 11, FGF22 binding-2 -0.44 and SYPRO no-protein inactive.
For O=C(N/N=C/c1ccsc1)c1c[nH]c2ccccc12 the results were FGF22 binding-1 3.7*, rRNA inh HTS 0, E-selectin induc 1, SIRT5 block 2, FN deposit inh 6, Statin myotox sup -14, FGF22 binding-2 -0.063 and SYPRO no-protein inactive.
For C[C@H]1CN([C@@H](C)CO)C(=O)Cc2cc(NS(=O)(=O)c3ccc(Cl)cc3)ccc2O[C@@H]1CN(C)CC1CC1 the results were FGF22 binding-1 0, rRNA inh HTS -1, E-selectin induc 1, SIRT5 block 2 and Statin myotox sup 27.
For CCCCCCCC(=O)N/N=C/c1cccnc1 the results were Statin myotox sup 15.
COc1ccc2nc(NC(=O)CCc3cc(OC)c(OC)c(OC)c3)sc2c1 was read as FGF22 binding-1 1.9*, rRNA inh HTS -33, E-selectin induc 1, SIRT5 block -3, FN deposit inh -6, FGF22 binding-2 -0.32 and SYPRO no-protein inactive.
Screening O=C(CSc1nncn1-c1ccccc1)Nc1ccccc1 returned FGF22 binding-1 0, rRNA inh HTS 6, SIRT5 block -3, FN deposit inh 0 and Statin myotox sup 4.
C[C@@H]1CN([C@@H](C)CO)C(=O)Cc2cc(NC(=O)Nc3ccc(F)cc3)ccc2O[C@H]1CN(C)S(=O)(=O)c1ccc(Cl)cc1 was read as FGF22 binding-1 0, rRNA inh HTS -2, E-selectin induc -14, SIRT5 block 12 and Statin myotox sup 27.
Screening O=S(=O)(c1cccc2cccnc12)N1CCN(Cc2ccccc2)CC1 returned FGF22 binding-1 1.4*, rRNA inh HTS -3, E-selectin induc 4, SIRT5 block 1, FN deposit inh 2, FGF22 binding-2 0.17 and SYPRO no-protein inactive.
Screening CCCn1c(=O)[nH]c(=O)c2c1nc(-c1cccs1)n2CCOC returned FGF22 binding-1 4.7*, rRNA inh HTS 9, E-selectin induc 0, SIRT5 block -7, FN deposit inh 6, Statin myotox sup 0, FGF22 binding-2 0.15 and SYPRO no-protein inactive.
CC(=O)Nc1ccc2nc(NC(=O)COc3ccc(C)cc3)sc2c1 was read as FGF22 binding-1 1.5*, E-selectin induc 0, SIRT5 block -3, FN deposit inh -16, FGF22 binding-2 -0.001 and SYPRO no-protein 12µM*.
CCc1ccc(C(=O)NNC(=O)c2cccc(N3C(=O)CCC3=O)c2)cc1 was read as FGF22 binding-1 19*, rRNA inh HTS 2, E-selectin induc -2, SIRT5 block -3, FN deposit inh 11, Statin myotox sup 2, FGF22 binding-2 0.11 and SYPRO no-protein inactive.
Screening Cc1ccc2nc(-c3ccc(NC(=O)COCC(=O)O)cc3)sc2c1 returned FGF22 binding-1 23*, rRNA inh HTS -35*, E-selectin induc 0, SIRT5 block -11, FN deposit inh -1, FGF22 binding-2 0.22 and SYPRO no-protein inactive.
C[C@H]1CN([C@@H](C)CO)C(=O)c2cc(C3=CCCC3)cnc2O[C@@H]1CN(C)C(=O)c1ccc2c(c1)OCO2 was read as FGF22 binding-1 0, rRNA inh HTS -2, E-selectin induc 0, SIRT5 block -1 and Statin myotox sup 11.
CC(C)(C)c1cc(CCC(=O)NCc2cccnc2)cc(C(C)(C)C)c1O was read as FGF22 binding-1 0, rRNA inh HTS -10, E-selectin induc 0, SIRT5 block -4, FN deposit inh -4 and Statin myotox sup -2.
`COCC(=O)N(C)C[C@@H]1Oc2cc(C#C[C@H](C)O)ccc2S(=O)(=O)N([C@@H](C)CO)C[C@H]1C` gave FGF22 binding-1 36*, rRNA inh HTS 3, E-selectin induc 0, SIRT5 block 0, FN deposit inh -23, Statin myotox sup -4, FGF22 binding-2 0.021[42 µM] and SYPRO no-protein inactive.
`Cc1ccc(C(=O)NNc2c3ccccc3nc3ccccc23)cc1` gave FGF22 binding-1 0, rRNA inh HTS -12, E-selectin induc 0, SIRT5 block -10 and FN deposit inh -12.
For COc1ccccc1NC(=O)c1ccc(NC(=O)COC(=O)c2ccc(O)cc2)cc1 the results were FGF22 binding-1 1.7*, rRNA inh HTS 1, SIRT5 block -1, FN deposit inh -1, Statin myotox sup -2, FGF22 binding-2 0.009 and SYPRO no-protein inactive.
C[C@H]1CN([C@@H](C)CO)C(=O)c2cc(NC(=O)c3ccncc3)ccc2O[C@@H]1CN(C)S(=O)(=O)c1cn(C)cn1 was read as FGF22 binding-1 1.4*, rRNA inh HTS 5, E-selectin induc -1, SIRT5 block 4, Statin myotox sup -12, FGF22 binding-2 0.058 and SYPRO no-protein inactive.
